Source: article PMC6482079 (European journal of pharmaceutical sciences : official …, 2019)
Several values for one entry are separate records, joined by “and”; a condition that tells them apart may be missing. Equal values may be shown once.

Tests used:
A/WSN/33 (H1N1) [1] = format: cell-based, influenza A virus
A/WSN/33 (H1N1) [2] = test: Time-of-addition experiment in MDCK cells; format: cell-based, influenza A virus; conditions: NMS-873 1.8 μM; for antiviral activity when added at 8 h post infection / effect on virus replication when present before or during infection: oseltamivir carboxylate 1 μM
[3] = system: A/WSN/33 (H1N1) viral proteins; format: cell-based, influenza A virus
[4] = system: B/Wisconsin/1/2010 (Yamagata); test: Viral titer reduction at high MOI; format: cell-based, influenza B virus; conditions: both 12 h p.i. and 24 h p.i., MOI of 1, MDCK
A549 cells = test: Cellular cytotoxicity in A549 cells; format: cell-based, human; conditions: 3 μM
Summary of the method: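 A549 human alveolar epithelial cells were incubated with serial concentrations of the test compound, up to 3 μM, for 24 or 48 h. Cell viability was then measured by neutral red uptake.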

[5] = system: influenza A and B viruses; test: Plaque reduction assay, summary over the tested panel of viruses; format: cell-based; conditions: Influenza A virus, read-out: EC50 values against these viruses
MDCK cells = MDCK cells treated for 48 h
[6] = system: A/Washington/29/2009 (H1N1); format: cell-based, influenza A virus; conditions: NMS-873 1 or 3 μM, oseltamivir carboxylate 1 μM
[7] = system: influenza vRNPs (NP) nuclear export; format: cell-based, influenza A virus
in vitro = conditions: dog

CCC(CC)O[C@@H]1C=C(C(=O)O)C[C@H](N)[C@H]1NC(C)=O [Oseltamivir carboxylate]
reduction of viral titer (A/WSN/33 (H1N1) [1]): 2.1–2.5 log10 units | antiviral activity when added at 8 h post infection (A/WSN/33 (H1N1) [2]): potent inhibition | effect on virus replication when present before or during infection (A/WSN/33 (H1N1) [2]): no effect

Cc1cc(OCc2nnc(SC3CCCC3)n2-c2cccnc2)ccc1-c1ccc(S(C)(=O)=O)cc1 [NMS-873]
levels of other viral proteins PA, PB1, HA and NS1 [3]: broadly reduced | protein expression levels of M1 and NP [3]: significantly reduced | reduction of viral titer ([4]; 1 μM): more than 1.8 log10 units | inhibition of virus (viral titer) ([4]; 3 μM): completely inhibited | cytotoxicity at highest drug concentration tested (A549 cells): not cytotoxic | EC50 [5]: 0.028 to 0.056 µM | reduction of viral titer (A/WSN/33 (H1N1) [1]): 1.3–1.4 log10 units and 2.2–3.1 log10 units | concentration up to which no cellular cytotoxicity was observed (MDCK cells): up to 1.85 μM | antiviral efficacy when added at 6 h post infection (A/WSN/33 (H1N1) [2]): dramatically decreased | antiviral activity when added at 8 h post infection (A/WSN/33 (H1N1) [2]): completely abolished | effect on virus replication when present before or during infection (A/WSN/33 (H1N1) [2]): no antiviral activity was observed | antiviral activity (viral titer) [6]: potent antiviral activity | NP subcellular localization [7]: NP largely accumulated in the nucleus | virus entry and NP nuclear import [7]: neither affected the virus entry nor NP nuclear import | CC50 (in vitro): 2.72 ± 0.03 µM
